Tests used:
[1] = molecular target: DNA topoisomerase 2-alpha (Homo sapiens) (UniProt P11388); experiment: Inhibition of human topoisomerase 2alpha-mediated relaxation of supercoiled pBR322 DNA at 100 uM after 30 mins by agarose gel electrophoresis relative to control
Method in brief: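 Human topo IIα (1 unit) with 200 ng supercoiled pBR322 in Tris-HCl pH 7.9, 50 mM NaCl, 5 mM MgCl2, 1 mM EDTA, 1 mM ATP, BSA, 30 min at 30 °C. DMSO was matched in the enzyme-only control. Stopped with EDTA; 1% agarose/TAE gel, ethidium stain, supercoiled band quantified by UV imaging. Etoposide was the positive control.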

[2] = tested on: MCF7; experiment: Growth inhibition of human MCF7 cells after 48 hrs by sulforhodamine B assay; format: functional; settings: MCF7, 48 h
Method in brief: (§1)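 NCI 60-panel five-dose test at 10-fold dilutions, 10^-4 to 10^-8 M, with 48 h continuous exposure and SRB protein read-out. Percent growth derived from time-zero, untreated-control and treated absorbances. GI50 is the concentration where [(Ti-Tz)/(C-Tz)]×100 = 50. TGI is taken at Ti = Tz. LC50 is taken at [(Ti-Tz)/Tz]×100 = -50.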

[3] = tested on: SK-MEL-2; experiment: Growth inhibition of human SK-MEL-2 cells after 48 hrs by sulforhodamine B assay; format: functional; settings: SK-MEL-2, 48 h; for CC50: read-out: LC50 (the source's name)
Method in brief: (§2)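 NCI five-dose screen on the full 60-cell-line panel. Cells were given 10-fold dilutions from 10^-4 to 10^-8 M with continuous 48 h exposure, and growth was read by SRB staining. Percent growth was taken from time-zero, control and treated absorbances. GI50, TGI and LC50 were then derived, the GI50 being the concentration that gives a 50% lower net protein increase than control.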

[4] = tested on: MDA-MB-435; experiment: Growth inhibition of human MDA-MB-435 cells after 48 hrs by sulforhodamine B assay; format: functional; settings: MDA-MB-435, 48 h; method in brief: as §2
[5] = tested on: LOX IMVI; experiment: Growth inhibition of human LOXIMVI cells after 48 hrs by sulforhodamine B assay; format: functional; method in brief: as §1
[6] = tested on: HCT-15; experiment: Growth inhibition of human HCT15 cells after 48 hrs by sulforhodamine B assay; format: functional; settings: HCT-15, 48 h; method in brief: as §1
[7] = Growth inhibition of human HCC2998 cells after 48 hrs by sulforhodamine B assay; format: functional; settings: HCC 2998, 48 h; for CC50: read-out: LC50 (the source's name); method in brief: as §1
[8] = tested on: COLO 205; experiment: Growth inhibition of human COLO205 cells after 48 hrs by sulforhodamine B assay; format: functional; settings: COLO 205, 48 h; method in brief: as §1
[9] = tested on: MOLT-4; experiment: Growth inhibition of human MOLT4 cells after 48 hrs by sulforhodamine B assay; format: functional; settings: MOLT-4, 48 h; for CC50: read-out: LC50 (the source's name); method in brief: as §2
[10] = tested on: K562; experiment: Growth inhibition of human K562 cells after 48 hrs by sulforhodamine B assay; format: functional; settings: K562, 48 h; method in brief: as §1
[11] = tested on: HL-60(TB); experiment: Growth inhibition of human HL-60(TB) cells after 48 hrs by sulforhodamine B assay; format: functional; settings: HL-60, 48 h; for CC50: read-out: LC50 (the source's name)
Method in brief: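 NCI 60-panel five-dose screen: cells exposed continuously for 48 h to 10-fold dilutions from 10^-4 to 10^-8 M; SRB protein staining read spectrophotometrically. Percent growth from time-zero, untreated-control and treated absorbances; GI50 is the concentration giving 50% lower net protein increase than control.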

[12] = tested on: CCRF-CEM; experiment: Growth inhibition of human CCRF-CEM cells after 48 hrs by sulforhodamine B assay; format: functional; method in brief: as §1
[13] = tested on: TK-10; experiment: Growth inhibition of human TK10 cells assessed as cell growth at 10^-5 M after 48 hrs by sulforhodamine B assay; format: functional; settings: TK-10, 48 h, read-out: Activity
Method in brief: (§3)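 NCI primary one-dose screen: single concentration of 10^-5 M added to culture, 48 h incubation, SRB protein-dye endpoint. Percent growth of treated cells measured spectrophotometrically against untreated controls.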

[14] = tested on: ACHN; experiment: Growth inhibition of human ACHN cells assessed as cell growth at 10^-5 M after 48 hrs by sulforhodamine B assay; format: functional; settings: read-out: Activity
Method in brief: (§4)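 NCI 60-cell-line primary screen. Single concentration of 10^-5 M, 48 h incubation. End point by sulforhodamine B protein staining read spectrophotometrically. Reported as percent growth of treated cells relative to untreated control cells.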

[15] = tested on: 786-0; experiment: Growth inhibition of human 786-0 cells assessed as cell growth at 10^-5 M after 48 hrs by sulforhodamine B assay; format: functional; settings: 786-0, 48 h, read-out: Activity; method in brief: as §4
[16] = tested on: IGROV-1; experiment: Growth inhibition of human IGROV1 cells assessed as cell growth at 10^-5 M after 48 hrs by sulforhodamine B assay; format: functional; settings: IGROV-1, 48 h, read-out: Activity; method in brief: as §4
[17] = tested on: UACC-62; experiment: Growth inhibition of human UACC62 cells assessed as cell growth at 10^-5 M after 48 hrs by sulforhodamine B assay; format: functional; settings: UACC-62, 48 h, read-out: Activity; method in brief: as §3
[18] = tested on: SK-MEL-5; experiment: Growth inhibition of human SK-MEL-5 cells assessed as cell growth at 10^-5 M after 48 hrs by sulforhodamine B assay; format: functional; settings: SK-MEL-5, 48 h, read-out: Activity
Method in brief: (§5)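 NCI 60-cell-line primary one-dose screen. Cells were exposed to a single 10^-5 M concentration for 48 h. The end point was sulforhodamine B protein staining, read spectrophotometrically. Results are reported as percent growth of treated cells relative to untreated control cells.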

[19] = tested on: Malme-3M; experiment: Growth inhibition of human MALME-3M cells assessed as cell growth at 10^-5 M after 48 hrs by sulforhodamine B assay; format: functional; settings: read-out: Activity; method in brief: as §4
[20] = tested on: U-251; experiment: Growth inhibition of human U251 cells assessed as cell growth at 10^-5 M after 48 hrs by sulforhodamine B assay; format: functional; settings: U-251, 48 h, read-out: Activity; method in brief: as §3
[21] = tested on: SF-295; experiment: Growth inhibition of human SF295 cells assessed as cell growth at 10^-5 M after 48 hrs by sulforhodamine B assay; format: functional; settings: SF-295, 48 h, read-out: Activity; method in brief: as §5
[22] = tested on: HCT-15; experiment: Growth inhibition of human HCT15 cells assessed as cell growth at 10^-5 M after 48 hrs by sulforhodamine B assay; format: functional; settings: HCT-15, 48 h, read-out: Activity; method in brief: as §4
[23] = tested on: NCI-H322M; experiment: Growth inhibition of human NCI-H322M cells assessed as cell growth at 10^-5 M after 48 hrs by sulforhodamine B assay; format: functional; settings: read-out: Activity; method in brief: as §5
[24] = tested on: HOP-92; experiment: Growth inhibition of human HOP92 cells assessed as cell growth at 10^-5 M after 48 hrs by sulforhodamine B assay; format: functional; settings: HOP-92, 48 h, read-out: Activity; method in brief: as §4
[25] = tested on: HOP-62; experiment: Growth inhibition of human HOP62 cells assessed as cell growth at 10^-5 M after 48 hrs by sulforhodamine B assay; format: functional; settings: HOP-62, 48 h, read-out: Activity; method in brief: as §4

Sequence of DNA topoisomerase 2-alpha (Homo sapiens) (P11388 whole entry): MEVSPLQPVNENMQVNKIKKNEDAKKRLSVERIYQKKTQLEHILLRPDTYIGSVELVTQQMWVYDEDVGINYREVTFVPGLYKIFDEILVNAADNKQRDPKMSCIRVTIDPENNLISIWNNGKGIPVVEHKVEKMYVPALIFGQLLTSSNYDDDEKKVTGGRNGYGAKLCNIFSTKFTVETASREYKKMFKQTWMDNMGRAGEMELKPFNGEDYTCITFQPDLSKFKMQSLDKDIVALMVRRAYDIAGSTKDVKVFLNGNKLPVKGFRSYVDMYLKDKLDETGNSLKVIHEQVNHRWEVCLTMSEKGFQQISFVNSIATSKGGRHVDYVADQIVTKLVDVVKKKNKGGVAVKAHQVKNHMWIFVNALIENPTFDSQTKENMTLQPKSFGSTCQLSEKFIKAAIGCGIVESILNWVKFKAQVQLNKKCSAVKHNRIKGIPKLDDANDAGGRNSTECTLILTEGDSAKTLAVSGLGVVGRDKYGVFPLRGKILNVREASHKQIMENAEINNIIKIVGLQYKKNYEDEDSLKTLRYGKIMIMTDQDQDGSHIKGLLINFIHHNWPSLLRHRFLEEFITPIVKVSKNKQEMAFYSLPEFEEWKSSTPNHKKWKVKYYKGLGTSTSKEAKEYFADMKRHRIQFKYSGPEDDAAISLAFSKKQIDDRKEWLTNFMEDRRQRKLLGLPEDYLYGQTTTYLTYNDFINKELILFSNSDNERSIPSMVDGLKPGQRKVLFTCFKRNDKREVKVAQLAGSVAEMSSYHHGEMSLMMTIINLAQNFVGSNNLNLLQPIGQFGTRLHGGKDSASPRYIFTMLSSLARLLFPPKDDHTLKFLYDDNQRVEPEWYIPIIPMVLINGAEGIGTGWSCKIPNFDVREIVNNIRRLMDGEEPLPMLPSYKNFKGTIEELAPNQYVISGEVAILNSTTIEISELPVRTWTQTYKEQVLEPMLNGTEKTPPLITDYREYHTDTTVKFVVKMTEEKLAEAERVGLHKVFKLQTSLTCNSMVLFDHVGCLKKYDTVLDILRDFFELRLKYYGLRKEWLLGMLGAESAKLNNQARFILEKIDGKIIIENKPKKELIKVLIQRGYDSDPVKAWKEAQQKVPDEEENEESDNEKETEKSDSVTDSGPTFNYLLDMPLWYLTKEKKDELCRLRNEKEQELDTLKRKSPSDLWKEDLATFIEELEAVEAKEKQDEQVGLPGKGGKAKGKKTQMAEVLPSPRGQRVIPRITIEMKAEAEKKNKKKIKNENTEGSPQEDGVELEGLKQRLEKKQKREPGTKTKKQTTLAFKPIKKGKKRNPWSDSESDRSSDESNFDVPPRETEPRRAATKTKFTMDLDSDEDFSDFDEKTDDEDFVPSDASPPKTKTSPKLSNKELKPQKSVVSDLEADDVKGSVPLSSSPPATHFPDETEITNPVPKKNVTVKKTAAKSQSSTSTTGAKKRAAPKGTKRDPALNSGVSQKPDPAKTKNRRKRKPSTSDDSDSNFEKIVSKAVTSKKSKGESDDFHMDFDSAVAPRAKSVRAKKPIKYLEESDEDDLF

O=C(CN1CCN(c2cc3c(cc2F)c(=O)c(C(=O)O)cn3C2CC2)CC1)Nc1ccc(C(=O)/C=C/c2ccccc2)cc1
inhibition [1]: 35.7% | GI50 [2]: 3.52 µM | LC50 (50% net cell kill) [2]: > 100 µM | TGI [2]: > 100 µM | GI50 [3]: 2.94 µM | TGI [3]: 11.3 µM | CC50 [3]: > 100 µM | GI50 [4]: 2.94 µM | LC50 [4]: > 100 µM | TGI [4]: > 100 µM | GI50 [5]: 2.32 µM | LC50 (concentration killing 50% of starting cells) [5]: > 100 µM | TGI [5]: > 100 µM | GI50 [6]: 3.68 µM | LC50 (concentration giving 50% net cell kill) [6]: > 100 µM | TGI [6]: > 100 µM | GI50 [7]: 39.6 µM | TGI [7]: > 100 µM | CC50 [7]: > 100 µM | GI50 [8]: 36.3 µM | LC50 (lethal concentration, 50% net cell kill) [8]: > 100 µM | TGI [8]: > 100 µM | GI50 [9]: 5.13 µM | TGI [9]: > 100 µM | CC50 [9]: > 100 µM | GI50 [10]: 3.07 µM | LC50 (concentration giving 50% net cell kill) [10]: > 100 µM | TGI [10]: > 100 µM | GI50 [11]: 9.44 µM | TGI [11]: > 100 µM | CC50 [11]: > 100 µM | GI50 [12]: 4.09 µM | LC50 (concentration giving 50% net cell kill) [12]: > 100 µM | TGI [12]: > 100 µM | growth at 10 µM [13]: 39.9% | growth at 10 µM [14]: 40% | growth at 10 µM [15]: 23.2% | growth at 10 µM [16]: 42.9% | growth at 10 µM [17]: 35.5% | growth at 10 µM [18]: 13.6% | growth at 10 µM [19]: 51% | growth at 10 µM [20]: 14.9% | growth at 10 µM [21]: 15.2% | growth at 10 µM [22]: 56.8% | growth at 10 µM [23]: 73.7% | growth at 10 µM [24]: 14.9% | growth at 10 µM [25]: 59.4%

COc1cc(/C=C/C(=O)c2ccc(NC(=O)CN3CCN(c4cc5c(cc4F)c(=O)c(C(=O)O)cn5C4CC4)CC3)cc2)cc(OC)c1OC
inhibition [1]: 5.2% | GI50 [2]: 0.47 µM | LC50 (50% net cell kill) [2]: > 100 µM | TGI [2]: > 100 µM | GI50 [3]: 1.98 µM | TGI [3]: 5.38 µM | CC50 [3]: 43.7 µM | GI50 [4]: 0.3 µM | LC50 [4]: > 100 µM | TGI [4]: 1.7 µM | GI50 [5]: 0.53 µM | LC50 (concentration killing 50% of starting cells) [5]: > 100 µM | TGI [5]: 2.65 µM | GI50 [6]: 0.45 µM | LC50 (concentration giving 50% net cell kill) [6]: > 100 µM | TGI [6]: > 100 µM | GI50 [7]: 2.76 µM | TGI [7]: 11.4 µM | CC50 [7]: > 100 µM | GI50 [8]: 1.62 µM | LC50 (lethal concentration, 50% net cell kill) [8]: > 100 µM | TGI [8]: 15.4 µM | GI50 [9]: 0.31 µM | CC50 [9]: > 100 µM | GI50 [10]: 0.27 µM | LC50 (concentration giving 50% net cell kill) [10]: > 100 µM | TGI [10]: > 100 µM | GI50 [11]: 1.11 µM | TGI [11]: > 100 µM | CC50 [11]: > 100 µM | GI50 [12]: 0.32 µM | LC50 (concentration giving 50% net cell kill) [12]: > 100 µM | growth at 10 µM [13]: 19.1% | growth at 10 µM [14]: 10.8% | growth at 10 µM [15]: -67.8% | growth at 10 µM [16]: -1.19% | growth at 10 µM [17]: -23.5% | growth at 10 µM [18]: -42.9% | growth at 10 µM [19]: 31.4% | growth at 10 µM [20]: -55.8% | growth at 10 µM [21]: -27.2% | growth at 10 µM [22]: 18.2% | growth at 10 µM [23]: -7.05% | growth at 10 µM [24]: -1.75% | growth at 10 µM [25]: 4.38%
